Test results reported in ChEMBL document CHEMBL5058577, “EUbOPEN Chemogenomics Library 2 (Multiplex)” (2022).

Tested on: HEK-293T
Assay: Multiplex assay against HEK293T
Type: toxicity, cell-based
Conditions: human
In short: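 With compound added, live cells were imaged on a CQ1 microscope at 37°C and 5% CO2; staining with Hoechst33342, BioTracker Green Microtubule Cytoskeleton Dye, MitoTracker Red and Annexin V Alexa Fluor 680 had been done at seeding. The CellPathfinder machine-learning gating scheme split cells into Hoechst high-intensity objects or normal cells, normal cells into healthy, pyknosed or fragmented nuclei, and pyknosed cells into mitotic or apoptotic. The tubulin, mitochondrial-mass and membrane-permeability phenotypes are per cents of healthy-nucleus cells.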

[1] = 12 h, 1 µM, compound concentration 1 uM, replicate 1
[2] = 12 h, 1 µM, compound concentration 1 uM, replicate 2
[3] = 12 h, 10 µM, compound concentration 10 uM, replicate 1
[4] = 12 h, 10 µM, compound concentration 10 uM, replicate 2
[5] = 24 h, 1 µM, compound concentration 1 uM, replicate 1
[6] = 24 h, 1 µM, compound concentration 1 uM, replicate 2
[7] = 24 h, 10 µM, compound concentration 10 uM, replicate 1
[8] = 24 h, 10 µM, compound concentration 10 uM, replicate 2
[9] = 48 h, 1 µM, compound concentration 1 uM, replicate 1
[10] = 48 h, 1 µM, compound concentration 1 uM, replicate 2
[11] = 48 h, 10 µM, compound concentration 10 uM, replicate 1
[12] = 48 h, 10 µM, compound concentration 10 uM, replicate 2

Structure (SMILES): O=C(O)CCC/C=C\CC1C(O)CC(O)C1/C=C/C(O)COc1cccc(Cl)c1 (stereo not drawn) [CLOPROSTENOL]
- Population Apoptotic (%) [1]: 31%
- Population Fragmented Nuclei (%) [1]: 7%
- Population Healthy Nuclei (%) [1]: 81%
- Population Hoechst High Intensity Objects (%) [1]: 9%
- Population Membrane Permeable-Phenotype (%) [1]: 0%
- Population Mitochondria Different-Phenotype (%) [1]: 44%
- Population Mitotic Cells (%) [1]: 68%
- Population Normal (%) [1]: 90%
- Population Pyknosed Nuclei (%) [1]: 10%
- Population Tubulin-Different-Phenotype (%) [1]: 35%
- Total Cell Count [1]: 458
- Population Apoptotic (%) [2]: 40%
- Population Fragmented Nuclei (%) [2]: 6%
- Population Healthy Nuclei (%) [2]: 80%
- Population Hoechst High Intensity Objects (%) [2]: 7%
- Population Mitochondria Different-Phenotype (%) [2]: 56%
- Population Mitotic Cells (%) [2]: 59%
- Population Normal (%) [2]: 92%
- Population Pyknosed Nuclei (%) [2]: 13%
- Population Tubulin-Different-Phenotype (%) [2]: 23%
- Total Cell Count [2]: 341
- Population Apoptotic (%) [3]: 45%
- Population Fragmented Nuclei (%) [3]: 7%
- Population Healthy Nuclei (%) [3]: 77%
- Population Hoechst High Intensity Objects (%) [3]: 6%
- Population Membrane Permeable-Phenotype (%) [3]: 0%
- Population Mitochondria Different-Phenotype (%) [3]: 63%
- Population Mitotic Cells (%) [3]: 54%
- Population Normal (%) [3]: 93%
- Population Pyknosed Nuclei (%) [3]: 14%
- Population Tubulin-Different-Phenotype (%) [3]: 41%
- Total Cell Count [3]: 395
- Population Apoptotic (%) [4]: 51%
- Population Fragmented Nuclei (%) [4]: 8%
- Population Hoechst High Intensity Objects (%) [4]: 13%
- Population Mitochondria Different-Phenotype (%) [4]: 68%
- Population Mitotic Cells (%) [4]: 48%
- Population Normal (%) [4]: 86%
- Population Tubulin-Different-Phenotype (%) [4]: 37%
- Total Cell Count [4]: 357
- Population Apoptotic (%) [5]: 22%
- Population Fragmented Nuclei (%) [5]: 11%
- Population Healthy Nuclei (%) [5]: 76%
- Population Hoechst High Intensity Objects (%) [5]: 7%
- Population Membrane Permeable-Phenotype (%) [5]: 1%
- Population Mitochondria Different-Phenotype (%) [5]: 25%
- Population Mitotic Cells (%) [5]: 77%
- Population Normal (%) [5]: 92%
- Population Pyknosed Nuclei (%) [5]: 11%
- Population Tubulin-Different-Phenotype (%) [5]: 28%
- Total Cell Count [5]: 612
- Population Apoptotic (%) [6]: 34%
- Population Fragmented Nuclei (%) [6]: 7%
- Population Healthy Nuclei (%) [6]: 83%
- Population Hoechst High Intensity Objects (%) [6]: 5%
- Population Membrane Permeable-Phenotype (%) [6]: 0%
- Population Mitochondria Different-Phenotype (%) [6]: 37%
- Population Mitotic Cells (%) [6]: 65%
- Population Normal (%) [6]: 94%
- Population Pyknosed Nuclei (%) [6]: 9%
- Population Tubulin-Different-Phenotype (%) [6]: 16%
- Total Cell Count [6]: 477
- Population Apoptotic (%) [7]: 46%
- Population Fragmented Nuclei (%) [7]: 10%
- Population Healthy Nuclei (%) [7]: 78%
- Population Hoechst High Intensity Objects (%) [7]: 7%
- Population Membrane Permeable-Phenotype (%) [7]: 0%
- Population Mitochondria Different-Phenotype (%) [7]: 46%
- Population Mitotic Cells (%) [7]: 54%
- Population Normal (%) [7]: 92%
- Population Pyknosed Nuclei (%) [7]: 10%
- Population Tubulin-Different-Phenotype (%) [7]: 35%
- Total Cell Count [7]: 490
- Population Fragmented Nuclei (%) [8]: 12%
- Population Hoechst High Intensity Objects (%) [8]: 11%
- Population Mitochondria Different-Phenotype (%) [8]: 55%
- Population Mitotic Cells (%) [8]: 53%
- Population Normal (%) [8]: 88%
- Population Pyknosed Nuclei (%) [8]: 9%
- Population Tubulin-Different-Phenotype (%) [8]: 31%
- Total Cell Count [8]: 483
- Population Apoptotic (%) [9]: 20%
- Population Fragmented Nuclei (%) [9]: 15%
- Population Healthy Nuclei (%) [9]: 77%
- Population Hoechst High Intensity Objects (%) [9]: 4%
- Population Membrane Permeable-Phenotype (%) [9]: 1%
- Population Mitochondria Different-Phenotype (%) [9]: 15%
- Population Mitotic Cells (%) [9]: 79%
- Population Normal (%) [9]: 95%
- Population Pyknosed Nuclei (%) [9]: 6%
- Population Tubulin-Different-Phenotype (%) [9]: 15%
- Total Cell Count [9]: 956
- Population Apoptotic (%) [10]: 28%
- Population Fragmented Nuclei (%) [10]: 13%
- Population Healthy Nuclei (%) [10]: 81%
- Population Hoechst High Intensity Objects (%) [10]: 5%
- Population Mitochondria Different-Phenotype (%) [10]: 20%
- Population Mitotic Cells (%) [10]: 71%
- Population Normal (%) [10]: 94%
- Population Pyknosed Nuclei (%) [10]: 5%
- Population Tubulin-Different-Phenotype (%) [10]: 11%
- Total Cell Count [10]: 703
- Population Apoptotic (%) [11]: 33%
- Population Fragmented Nuclei (%) [11]: 16%
- Population Healthy Nuclei (%) [11]: 76%
- Population Hoechst High Intensity Objects (%) [11]: 7%
- Population Membrane Permeable-Phenotype (%) [11]: 0%
- Population Mitochondria Different-Phenotype (%) [11]: 32%
- Population Mitotic Cells (%) [11]: 66%
- Population Normal (%) [11]: 92%
- Population Pyknosed Nuclei (%) [11]: 6%
- Population Tubulin-Different-Phenotype (%) [11]: 18%
- Total Cell Count [11]: 659
- Population Apoptotic (%) [12]: 25%
- Population Fragmented Nuclei (%) [12]: 18%
- Population Healthy Nuclei (%) [12]: 75%
- Population Hoechst High Intensity Objects (%) [12]: 6%
- Population Membrane Permeable-Phenotype (%) [12]: 1%
- Population Mitochondria Different-Phenotype (%) [12]: 25%
- Population Mitotic Cells (%) [12]: 74%
- Population Normal (%) [12]: 93%
- Population Pyknosed Nuclei (%) [12]: 5%
- Total Cell Count [12]: 731
